Test results published in ChEMBL document CHEMBL1121756, “Structure-activity relationships of the cycloalkyl ring of phencyclidine” (J Med Chem, 1981).
The source made the active and inactive calls. The rule behind the calls is not given here.

Columns and labels:
[1] = species: Rattus norvegicus; experiment: Relative potency in the rat discriminative stimulus assay, expressed as mg of PCP (= 1.0 mg of compound); format: functional
Procedure, shortened: (§1)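 Male Fischer-derived CDF rats trained to discriminate PCP (3.0 mg/kg ip, 30 min before session) from saline in a two-choice, discrete-trial avoidance task. In tests, generalization counted if the group averaged ≥90% of 20 trials on the PCP lever. Relative potency versus PCP derived by standard bioassay statistics.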

[2] = species: Rattus norvegicus; experiment: Ability to displace 7.0 nM [3H]-PCP binding to rat brain homogenate relative to PCP
Procedure, shortened: (§2)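 Freshly prepared rat brain homogenate aliquots incubated 45 min at 4 °C with 7.0 nM [3H]PCP; bound radioligand measured by filtration. Displacement curve for each analogue fitted visually from a log-probit plot to give IC50. PCP run as standard in each assay, and each analogue's IC50 compared with it.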

[3] = test system: Rattus norvegicus; experiment: Relative potency in the rat discriminative stimulus assay, expressed as mg of PCP (= 1.0 mg of compound); Did not generalize to PCP, Produced CNS depression at 56 mg/Kg; format: functional, organism-based
[4] = species: Rattus norvegicus; experiment: Ability to displace 7.0 nM [3H]PCP binding to rat brain homogenate relative to PCP (IC50= 270 nM); procedure, shortened: as §2
[5] = species: Rattus norvegicus; experiment: Inhibitory concentration for [3H]PCP binding to rat brain homogenate relative to PCP; procedure, shortened: as §2
[6] = test system: Rattus norvegicus; experiment: Relative potency in the rat discriminative stimulus assay, expressed as mg of PCP (= 1.0 mg of compound); Did not generalize to PCP, No activity seen at doses of <=56 mg/Kg; format: functional, organism-based; procedure, shortened: as §1
[7] = test system: Rattus norvegicus; experiment: Relative potency in the rat discriminative stimulus assay, expressed as mg of PCP (= 1.0 mg of compound); Did not generalize to PCP, Tonic seizures was observed at 56 mg/Kg; format: functional, organism-based; procedure, shortened: as §1

Row | Structure (SMILES) | Relative potency [1] | Relative potency [2] | further results
1 | Cl.c1ccc(C2(N3CCCCC3)CCCC2)cc1 | 0.37 | 0.12 | 
2 | Cl.c1ccc(C2(N3CCCCC3)CCC2)cc1 | 0.19 | 0.08 | 
3 | Cl.c1ccc(C2(N3CCCCC3)CCCCCC2)cc1 | 0.06 | 0.23 | 
4 | c1ccc(CN2CCCCC2)cc1 |  | 0.02 | Relative potency [3]: inactive
5 | Cl.c1ccc(C2(N3CCCCC3)CCCCC2)cc1 [PHENCYCLIDINE HYDROCHLORIDE] | 1 |  | Relative potency [4]: 1; IC50 [5]: 270 nM
6 | c1ccc(C2(N3CCCCC3)CC2)cc1 |  | 0.07 | Relative potency [6]: inactive
7 | c1ccc(C2(N3CCCCC3)CCCCCCC2)cc1 |  | 0.72 | Relative potency [7]: inactive
